According to ChEMBL document CHEMBL3804779, “Novel free fatty acid receptor 1 (GPR40) agonists based on 1,3,4-thiadiazole-2-carboxamide scaffold” (Bioorg Med Chem, 2016):

How the values were obtained:
[1] = biological target: Free fatty acid receptor 1 (Homo sapiens, UniProt O14842); assay: Agonist activity at human GPR40 expressed in CHO cells by calcium influx assay; format: functional, cell-based
Method in brief: (§1)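 CHO cells stably expressing the receptor (GPR40, GPR41, GPR43 or GPR120) plated 24 h before assay and loaded with calcium dye for 1 h. Calcium flux read on FLIPR Tetra. Agonist response taken as maximum fluorescence change over baseline. Concentration-response curves fitted for EC50. GW9508 run as positive control.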

[2] = biological target: T1, Free fatty acid receptor 3 (Homo sapiens, UniProt O14843); assay: Agonist activity at human GPR41 (unknown origin) expressed in CHO cells by calcium influx assay; format: functional, cell-based; method in brief: as §1
T1 sequence (O14843 whole entry): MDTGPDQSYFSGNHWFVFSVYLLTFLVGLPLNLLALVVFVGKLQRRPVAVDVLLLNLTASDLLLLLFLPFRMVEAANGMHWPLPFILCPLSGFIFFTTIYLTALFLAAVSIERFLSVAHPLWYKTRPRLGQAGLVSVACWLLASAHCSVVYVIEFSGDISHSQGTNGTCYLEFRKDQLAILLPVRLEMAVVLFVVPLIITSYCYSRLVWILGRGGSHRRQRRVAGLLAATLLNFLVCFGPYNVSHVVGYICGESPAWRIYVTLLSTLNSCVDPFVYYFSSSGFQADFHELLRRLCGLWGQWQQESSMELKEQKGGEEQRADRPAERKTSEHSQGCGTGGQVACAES

[3] = biological target: T2, Free fatty acid receptor 2 (Homo sapiens, UniProt O15552); assay: Agonist activity at human GPR43 (unknown origin) expressed in CHO cells by calcium influx assay; format: functional, cell-based; method in brief: as §1
T2 sequence (O15552 whole entry): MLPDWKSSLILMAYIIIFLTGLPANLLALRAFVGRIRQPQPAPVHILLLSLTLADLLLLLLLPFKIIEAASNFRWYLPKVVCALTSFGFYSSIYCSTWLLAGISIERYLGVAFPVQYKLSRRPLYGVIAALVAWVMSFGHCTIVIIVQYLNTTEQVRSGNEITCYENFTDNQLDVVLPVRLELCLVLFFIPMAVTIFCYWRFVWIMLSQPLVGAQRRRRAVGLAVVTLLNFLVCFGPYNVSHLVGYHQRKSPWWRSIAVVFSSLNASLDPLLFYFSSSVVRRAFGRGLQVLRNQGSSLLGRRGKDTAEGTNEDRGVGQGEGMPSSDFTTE

[4] = biological target: T3, Free fatty acid receptor 4 (Homo sapiens, UniProt Q5NUL3); assay: Agonist activity at human GPR120 (unknown origin) expressed in CHO cells by calcium influx assay; format: functional, cell-based; method in brief: as §1
T3 sequence (Q5NUL3 whole entry): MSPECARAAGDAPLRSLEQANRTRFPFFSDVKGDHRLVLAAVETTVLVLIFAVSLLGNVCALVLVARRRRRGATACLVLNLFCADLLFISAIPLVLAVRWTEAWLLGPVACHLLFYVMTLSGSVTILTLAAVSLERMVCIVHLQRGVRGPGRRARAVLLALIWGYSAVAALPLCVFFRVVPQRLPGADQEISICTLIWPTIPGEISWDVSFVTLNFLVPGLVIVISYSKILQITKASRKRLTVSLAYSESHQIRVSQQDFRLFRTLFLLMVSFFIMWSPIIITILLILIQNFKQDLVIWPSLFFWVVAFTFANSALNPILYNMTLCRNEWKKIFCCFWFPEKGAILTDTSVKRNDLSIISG

[5] = Half life in mouse plasma at 1 uM by LC-MS/MS analysis; format: ADME
Method in brief: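 Compound at 1 uM (1% DMSO final) incubated in mouse plasma at 37 °C with shaking. Five time points sampled over 120 min, each quenched with acetonitrile and centrifuged. Supernatant analysed by LC-MS/MS for percentage remaining and T1/2. Verapamil and propantheline used as references.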

[6] = Protein binding in mouse plasma at 1 uM after 5 hrs by HPLC-MS/MS analysis; format: ADME, cell-free; conditions: read-out: PPB (converted)
Method in brief: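 Equilibrium dialysis (MWCO 12-14 kDa) of mouse plasma spiked at 1 uM (1% solvent final) against PBS pH 7.4, 37 °C, orbital shaking, 5 h, in quadruplicate. Chamber samples matrix-matched, precipitated with acetonitrile and analysed by HPLC-MS/MS. % bound = (1 − buffer/plasma peak area) × 100. Recovery checked against an undialyzed standard. Verapamil used as reference.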

[7] = Metabolic stability in BALB/c mouse liver microsomes at 2 uM after 40 mins by HPLC analysis; format: ADME
Method in brief: (§2)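 BALB/c male mouse liver microsomes (pooled, perfused livers) at 0.42 mg protein/ml in 100 mM phosphate buffer pH 7.4 with MgCl2 and an NADPH-regenerating system. Compound at 2 uM (1.6% solvent final) incubated at 37 °C in duplicate. Five time points over 40 min, quenched with acetonitrile and read by HPLC-MS/MS. Controls lacked NADPH. kel from ln(AUC) vs time regression; T1/2 = 0.693/kel; CLint scaled per mg microsomal protein.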

[8] = Distribution coefficient, log D of the compound at pH 7.4 by LC-MS/MS analysis; format: physicochemical; conditions: octanol/water
Method in brief: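 Shake-flask partitioning between n-octanol and PBS, run in duplicate. Compound added from 10 mM DMSO stock to pre-equilibrated phases, shaken 1 h and separated by centrifugation. Each phase diluted and quantified by LC-MS/MS. D calculated from peak areas corrected for dilution (100·So/Sp). Reference compound included.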

[9] = Intrinsic clearance in BALB/c mouse liver microsomes at 2 uM after 40 mins by HPLC analysis; format: ADME; conditions: read-out: CLH; method in brief: as §2
[10] = biological target: T4, hERG (KCNH2) (Homo sapiens, UniProt Q12809); assay: Inhibition of human ERG expressed in cell membranes at 20 uM after 4 hrs by fluorescence polarization assay; conditions: cell membranes that express human ERG
T4 sequence (Q12809 whole entry): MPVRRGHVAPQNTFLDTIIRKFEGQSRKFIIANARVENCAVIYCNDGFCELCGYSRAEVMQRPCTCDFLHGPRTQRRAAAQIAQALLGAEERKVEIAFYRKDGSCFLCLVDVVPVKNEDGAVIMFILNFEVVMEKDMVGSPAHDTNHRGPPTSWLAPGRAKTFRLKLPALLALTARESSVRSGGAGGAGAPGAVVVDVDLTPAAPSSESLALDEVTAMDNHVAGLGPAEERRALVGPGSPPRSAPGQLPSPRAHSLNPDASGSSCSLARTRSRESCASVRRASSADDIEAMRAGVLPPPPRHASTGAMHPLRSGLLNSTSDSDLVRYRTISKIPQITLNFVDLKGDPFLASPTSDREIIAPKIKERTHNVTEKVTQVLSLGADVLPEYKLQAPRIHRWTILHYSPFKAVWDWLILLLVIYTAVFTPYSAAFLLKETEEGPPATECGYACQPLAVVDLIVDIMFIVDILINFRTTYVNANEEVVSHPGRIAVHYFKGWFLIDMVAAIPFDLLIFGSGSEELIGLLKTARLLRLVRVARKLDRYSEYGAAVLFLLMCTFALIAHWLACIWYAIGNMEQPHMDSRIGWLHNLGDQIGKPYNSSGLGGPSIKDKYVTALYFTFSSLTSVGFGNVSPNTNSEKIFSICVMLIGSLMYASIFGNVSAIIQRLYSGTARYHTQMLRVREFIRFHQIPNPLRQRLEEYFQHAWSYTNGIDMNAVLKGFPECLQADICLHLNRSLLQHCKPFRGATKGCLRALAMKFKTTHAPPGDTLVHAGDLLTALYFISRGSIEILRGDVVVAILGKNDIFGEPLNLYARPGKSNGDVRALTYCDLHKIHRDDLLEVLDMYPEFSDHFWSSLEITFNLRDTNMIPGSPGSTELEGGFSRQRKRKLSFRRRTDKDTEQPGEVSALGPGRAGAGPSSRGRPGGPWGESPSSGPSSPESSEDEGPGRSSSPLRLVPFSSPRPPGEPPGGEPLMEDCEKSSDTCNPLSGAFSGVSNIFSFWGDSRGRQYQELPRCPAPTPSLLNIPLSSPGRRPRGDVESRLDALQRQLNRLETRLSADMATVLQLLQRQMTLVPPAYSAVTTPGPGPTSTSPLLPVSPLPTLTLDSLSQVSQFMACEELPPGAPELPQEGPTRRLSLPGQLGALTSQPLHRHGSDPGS
Method in brief: (§3)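 Predictor hERG fluorescence polarization kit used per manufacturer's protocol. hERG-containing cell membranes incubated with fluorescent tracer and test compound at 1, 5 or 20 uM for 4 h.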

[11] = biological target: T4, hERG (KCNH2); assay: Inhibition of human ERG expressed in cell membranes at 5 uM after 4 hrs by fluorescence polarization assay; conditions: cell membranes that express human ERG; method in brief: as §3
[12] = biological target: T4, hERG (KCNH2); assay: Inhibition of human ERG expressed in cell membranes at 1 uM after 4 hrs by fluorescence polarization assay; conditions: cell membranes that express human ERG; method in brief: as §3
[13] = biological target: T5, CYP1A2 (Homo sapiens, UniProt P05177); assay: Inhibition of CYP1A2 (unknown origin) at 20 uM by P450-glo assay; format: ADME
T5 sequence (P05177 whole entry): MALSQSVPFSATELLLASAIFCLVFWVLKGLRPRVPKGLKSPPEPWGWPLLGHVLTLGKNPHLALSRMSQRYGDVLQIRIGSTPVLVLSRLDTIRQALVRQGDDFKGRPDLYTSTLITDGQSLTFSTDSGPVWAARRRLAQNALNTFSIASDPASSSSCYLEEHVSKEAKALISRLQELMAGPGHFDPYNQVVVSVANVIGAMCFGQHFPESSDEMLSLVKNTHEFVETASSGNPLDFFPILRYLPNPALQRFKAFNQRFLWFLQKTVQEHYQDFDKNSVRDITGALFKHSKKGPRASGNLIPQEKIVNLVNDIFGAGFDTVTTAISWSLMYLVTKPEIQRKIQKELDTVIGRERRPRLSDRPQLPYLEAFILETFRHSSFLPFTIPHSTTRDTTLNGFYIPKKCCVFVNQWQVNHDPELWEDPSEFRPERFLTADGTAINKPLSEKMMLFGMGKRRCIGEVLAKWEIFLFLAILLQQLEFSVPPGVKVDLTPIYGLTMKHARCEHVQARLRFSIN
Method in brief: (§4)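 P450-Glo luminescent assay run per manufacturer's protocol. Each CYP isoform incubated with its luminogenic substrate and test compound at 20 uM (0.25% DMSO final), in quadruplicate. Control membranes without CYP served as baseline.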

[14] = biological target: CYP2C9 (Homo sapiens, UniProt P11712); assay: Inhibition of CYP2C9 (unknown origin) at 20 uM by P450-glo assay; format: ADME; method in brief: as §4
CYP2C9, sequence (P11712 whole entry): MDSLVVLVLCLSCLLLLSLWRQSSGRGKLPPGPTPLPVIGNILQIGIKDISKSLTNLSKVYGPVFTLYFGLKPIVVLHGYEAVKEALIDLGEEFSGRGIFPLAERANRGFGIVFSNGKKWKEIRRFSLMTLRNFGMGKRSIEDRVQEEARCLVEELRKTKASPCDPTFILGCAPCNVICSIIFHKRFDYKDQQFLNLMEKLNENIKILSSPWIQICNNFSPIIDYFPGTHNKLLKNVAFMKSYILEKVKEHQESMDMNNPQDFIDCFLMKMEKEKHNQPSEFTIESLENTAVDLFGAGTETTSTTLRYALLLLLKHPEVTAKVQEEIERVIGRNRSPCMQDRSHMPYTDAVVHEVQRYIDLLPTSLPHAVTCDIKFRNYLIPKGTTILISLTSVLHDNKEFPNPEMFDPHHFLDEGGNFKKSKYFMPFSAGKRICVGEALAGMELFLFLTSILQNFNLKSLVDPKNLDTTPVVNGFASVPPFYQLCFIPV

[15] = biological target: CYP2C19 (Homo sapiens, UniProt P33261); assay: Inhibition of CYP2C19 (unknown origin) at 20 uM by P450-glo assay; format: ADME; method in brief: as §4
CYP2C19, sequence (P33261 whole entry): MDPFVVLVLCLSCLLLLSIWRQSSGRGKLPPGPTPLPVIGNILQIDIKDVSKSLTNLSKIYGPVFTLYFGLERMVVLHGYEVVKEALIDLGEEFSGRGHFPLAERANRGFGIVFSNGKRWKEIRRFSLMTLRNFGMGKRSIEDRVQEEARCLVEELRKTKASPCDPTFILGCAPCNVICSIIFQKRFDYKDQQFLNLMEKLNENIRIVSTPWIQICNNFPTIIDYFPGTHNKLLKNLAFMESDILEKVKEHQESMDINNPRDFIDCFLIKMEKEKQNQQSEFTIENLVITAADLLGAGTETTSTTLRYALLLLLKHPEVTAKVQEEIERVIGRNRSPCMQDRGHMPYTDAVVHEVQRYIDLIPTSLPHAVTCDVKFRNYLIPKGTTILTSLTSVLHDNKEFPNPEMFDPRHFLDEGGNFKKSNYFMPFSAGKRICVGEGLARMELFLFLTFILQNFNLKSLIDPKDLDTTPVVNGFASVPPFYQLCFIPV

[16] = biological target: CYP2D6 (Homo sapiens, UniProt P10635); assay: Inhibition of CYP2D6 (unknown origin) at 20 uM by P450-glo assay; format: ADME; method in brief: as §4
CYP2D6, sequence (P10635 whole entry): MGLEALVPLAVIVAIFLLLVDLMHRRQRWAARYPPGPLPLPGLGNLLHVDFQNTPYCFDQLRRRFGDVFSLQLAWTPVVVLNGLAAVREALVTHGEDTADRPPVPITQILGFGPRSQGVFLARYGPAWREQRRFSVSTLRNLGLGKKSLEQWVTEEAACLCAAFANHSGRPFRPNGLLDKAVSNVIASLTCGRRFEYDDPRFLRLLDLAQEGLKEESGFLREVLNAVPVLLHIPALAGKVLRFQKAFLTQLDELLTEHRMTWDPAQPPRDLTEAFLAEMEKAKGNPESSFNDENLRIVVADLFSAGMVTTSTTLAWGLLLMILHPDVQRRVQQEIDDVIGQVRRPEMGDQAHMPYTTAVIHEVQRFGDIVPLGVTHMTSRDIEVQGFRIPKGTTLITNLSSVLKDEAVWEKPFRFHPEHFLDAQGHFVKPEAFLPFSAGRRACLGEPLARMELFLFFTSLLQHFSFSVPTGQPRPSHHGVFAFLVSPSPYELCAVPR

[17] = biological target: CYP3A4 (Homo sapiens, UniProt P08684); assay: Inhibition of CYP3A4 (unknown origin) at 20 uM by P450-glo assay; format: ADME
CYP3A4, sequence (P08684 whole entry): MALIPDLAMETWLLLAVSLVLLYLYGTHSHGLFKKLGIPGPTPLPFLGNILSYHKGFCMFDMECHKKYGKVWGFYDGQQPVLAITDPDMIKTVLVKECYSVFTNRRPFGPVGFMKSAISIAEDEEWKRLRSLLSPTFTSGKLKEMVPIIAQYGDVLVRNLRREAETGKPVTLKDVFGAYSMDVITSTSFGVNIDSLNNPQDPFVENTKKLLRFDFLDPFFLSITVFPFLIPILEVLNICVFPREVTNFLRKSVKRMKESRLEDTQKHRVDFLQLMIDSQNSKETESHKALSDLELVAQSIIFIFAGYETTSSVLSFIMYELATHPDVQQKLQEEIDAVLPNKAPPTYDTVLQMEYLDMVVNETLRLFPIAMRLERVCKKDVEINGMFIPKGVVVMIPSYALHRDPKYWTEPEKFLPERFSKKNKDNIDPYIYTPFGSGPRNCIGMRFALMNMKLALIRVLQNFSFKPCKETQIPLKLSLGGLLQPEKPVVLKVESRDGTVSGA

Free fatty acid receptor 1, sequence (O14842 whole entry): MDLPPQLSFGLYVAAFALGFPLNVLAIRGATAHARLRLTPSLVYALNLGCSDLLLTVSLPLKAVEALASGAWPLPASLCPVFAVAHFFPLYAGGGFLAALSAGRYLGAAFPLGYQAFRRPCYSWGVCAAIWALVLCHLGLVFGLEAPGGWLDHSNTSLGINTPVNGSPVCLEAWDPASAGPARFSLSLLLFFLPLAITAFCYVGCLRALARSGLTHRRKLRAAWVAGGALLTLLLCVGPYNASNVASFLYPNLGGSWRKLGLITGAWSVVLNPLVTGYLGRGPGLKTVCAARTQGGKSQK

## O=C(O)CCc1nnc(C(=O)Nc2ccc(OCc3ccccc3)cc2)s1
[1]
  EC50: 17.9 µM

## O=C(O)CCc1ccc(OCc2nnc(C(=O)Nc3ccc(F)cc3)s2)cc1
[1]
  EC50: 6.64 µM

## COc1ccc(NC(=O)c2nnc(COc3ccc(CCC(=O)O)cc3)s2)cc1
[1]
  EC50: > 10 µM

## Cc1ccc(NC(=O)c2nnc(COc3ccc(CCC(=O)O)cc3)s2)cc1
[1]
  EC50: 4.3 µM

## O=C(O)CCc1nnc(C(=O)Nc2cccc(-c3ccco3)c2)s1
[1]
  EC50: 1.64 µM

## Cc1cccc(-c2cccc(NC(=O)c3nnc(CCC(=O)O)s3)c2)c1
[1]
  EC50: 0.76 µM
[2]
  EC50: > 10 µM
[3]
  EC50: > 10 µM
[4]
  EC50: > 10 µM
[5]
  half-life at 1 µM: > 4 h
[6]
  fraction unbound at 5 h, 1 µM: 0.076
[7]
  half-life at 2 µM: 1.29 h
[8]
  logD: 1.28
[9]
  microsomal CLint at 2 µM: 21.6 µL/min/mg
[10]
  inhibition at 4 h, 20 µM: 22%
[11]
  inhibition at 4 h, 5 µM: 2%
[12]
  inhibition at 4 h, 1 µM: 8%
[13]
  inhibition at 20 µM: 94.3%
[14]
  inhibition at 20 µM: 9.8%
[15]
  inhibition at 20 µM: 37.2%
[16]
  inhibition at 20 µM: 1.8%
[17]
  inhibition at 20 µM: 12.3%

## O=C(O)CCc1ccc(OCc2nnc(C(=O)Nc3cccc(Cl)c3)s2)cc1
[1]
  EC50: 10.6 µM
[5]
  half-life at 1 µM: 1.93 h
[6]
  fraction unbound at 5 h, 1 µM: 0.072
[7]
  half-life at 2 µM: 0.22 h
[8]
  logD: 1.46
[9]
  microsomal CLint at 2 µM: 126 µL/min/mg
[10]
  inhibition at 4 h, 20 µM: 36%
[11]
  inhibition at 4 h, 5 µM: -3%
[12]
  inhibition at 4 h, 1 µM: 1%
[13]
  inhibition at 20 µM: 41.9%
[14]
  inhibition at 20 µM: 85%
[15]
  inhibition at 20 µM: 77.7%
[16]
  inhibition at 20 µM: 22.7%
[17]
  inhibition at 20 µM: 55.2%

## O=C(O)CCc1nnc(C(=O)Nc2cccc(-c3cccc(Cl)c3)c2)s1
[1]
  EC50: 1.69 µM
